Assay results reported in ChEMBL document CHEMBL2384906, “Biological activity, design, synthesis and structure activity relationship of some novel derivatives of curcumin containing sulfonamides” (Eur J Med Chem, 2013).
Values after ≈ are worked out from the molar mass of the structure shown.

How the values were obtained:
Trichoderma viride [1] = assay: Antifungal activity against Trichoderma viride MTCC 1107 assessed as zone of inhibition at 40 uM after 48 hrs by disc diffusion method; assay type: functional; conditions: MTCC 1107, 48 h, read-out: IZ
Procedure, shortened: (§1)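 Spores from 4-day potato dextrose agar cultures, suspended in sterile water at 1.5 × 10⁵ CFU/mL. 0.2 mL was spread on potato dextrose agar. 5 mm filter-paper discs soaked with test compound were laid on the lawn. Incubation was 48 h at 28 °C, then the inhibition zone was measured in mm. Fluconazole was the positive control and acetone the negative control.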

Staphylococcus aureus [2] = assay: Antimicrobial activity against Staphylococcus aureus ATCC 11632 assessed as diameter of inhibition zone at 20 uM after 24 hrs by Kirby -Baur disc diffusion method; assay type: functional; conditions: ATCC 11632, 24 h, read-out: DIZ
Procedure, shortened: (§2)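 Kirby-Bauer disc diffusion was used. Acetone stocks (160 µM) were serially doubled down to 80, 40 and 20 µM. 4 µL of each went onto 5 mm sterile paper discs, which were dried 30 min at 50 °C. Inoculum was 1.5 × 10⁸ CFU/mL diluted to 3 × 10² CFU/mL, and 50 µL was spread on Mueller-Hinton agar. After 24 h at 37 °C the inhibition-zone diameter was measured. Ciprofloxacin served as positive control.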

Aspergillus niger [3] = assay: Antifungal activity against Aspergillus niger MTCC 1108 after 48 hrs; assay type: functional; conditions: MTCC 1108, 48 h
Curvularia lunata [4] = assay: Antifungal activity against Curvularia lunata MTCC 581 after 48 hrs; assay type: functional; conditions: MTCC 581, 48 h
HeLa = assay: Cytotoxicity against human HeLa cells after 24 hrs by MTT assay; assay type: functional, cell-based
Procedure, shortened: (§3)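 The MTT assay seeded 5 × 10⁴ cells per well and grew them 24 h in RPMI 1640 with compound at 2.5–200 µM. Medium without cells was the blank and adriamycin the positive control. MTT was added for 4 h at 37 °C, formazan was solubilised, and absorbance was read at 570 nm. IC50 is the concentration that cuts viability 50% against untreated cells.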

Salmonella typhi [5] = assay: Antimicrobial activity against Salmonella typhi ATCC 23564 assessed as diameter of inhibition zone at 40 uM after 24 hrs by Kirby -Baur disc diffusion method; assay type: functional, Salmonella enterica subsp. enterica serovar Typhi; conditions: Salmonella enterica, ATCC 23564, 24 h; read-out: DIZ
Trichoderma viride [6] = assay: Antifungal activity against Trichoderma viride MTCC 1107 assessed as zone of inhibition at 80 uM after 48 hrs by disc diffusion method; assay type: functional; conditions: MTCC 1107, 48 h, read-out: IZ; procedure, shortened: as §1
Aspergillus flavus [7] = assay: Antifungal activity against Aspergillus flavus MTCC 1021 assessed as zone of inhibition at 20 uM after 48 hrs by disc diffusion method; assay type: functional; conditions: MTCC 1021, 48 h, read-out: IZ; procedure, shortened: as §1
Curvularia lunata [8] = assay: Antifungal activity against Curvularia lunata MTCC 581 assessed as zone of inhibition at 20 uM after 48 hrs by disc diffusion method; assay type: functional; conditions: MTCC 581, 48 h, read-out: IZ; procedure, shortened: as §1
Trichoderma viride [9] = assay: Antifungal activity against Trichoderma viride MTCC 1107 assessed as zone of inhibition at 20 uM after 48 hrs by disc diffusion method; assay type: functional; conditions: MTCC 1107, 48 h, read-out: IZ; procedure, shortened: as §1
Pseudomonas aeruginosa [10] = assay: Antimicrobial activity against Pseudomonas aeruginosa ATCC 15499 assessed as diameter of inhibition zone at 80 uM after 24 hrs by Kirby -Baur disc diffusion method; assay type: functional; conditions: ATCC 15499, 24 h, read-out: DIZ; procedure, shortened: as §2
Aspergillus niger [11] = assay: Antifungal activity against Aspergillus niger MTCC 1108 assessed as zone of inhibition at 80 uM after 48 hrs by disc diffusion method; assay type: functional; conditions: MTCC 1108, 48 h, read-out: IZ; procedure, shortened: as §1
Curvularia lunata [12] = assay: Antifungal activity against Curvularia lunata MTCC 581 assessed as zone of inhibition at 40 uM after 48 hrs by disc diffusion method; assay type: functional; conditions: MTCC 581, 48 h, read-out: IZ; procedure, shortened: as §1
Salmonella typhi [13] = assay: Antimicrobial activity against Salmonella typhi ATCC 23564 assessed as diameter of inhibition zone at 80 uM after 24 hrs by Kirby -Baur disc diffusion method; assay type: functional, Salmonella enterica subsp. enterica serovar Typhi; conditions: Salmonella enterica, ATCC 23564, 24 h; read-out: DIZ
Staphylococcus aureus [14] = assay: Antimicrobial activity against Staphylococcus aureus ATCC 11632 assessed as diameter of inhibition zone at 80 uM after 24 hrs by Kirby -Baur disc diffusion method; assay type: functional; conditions: ATCC 11632, 24 h, read-out: DIZ; procedure, shortened: as §2
Aspergillus flavus [15] = assay: Antifungal activity against Aspergillus flavus MTCC 1021 assessed as zone of inhibition at 40 uM after 48 hrs by disc diffusion method; assay type: functional; conditions: MTCC 1021, 48 h, read-out: IZ; procedure, shortened: as §1
Escherichia coli [16] = assay: Antimicrobial activity against Escherichia coli ATCC 35218 assessed as diameter of inhibition zone at 20 uM after 24 hrs by Kirby -Baur disc diffusion method; assay type: functional; conditions: ATCC 35218, 24 h, read-out: DIZ; procedure, shortened: as §2
HepG2 = assay: Cytotoxicity against human HepG2 cells after 24 hrs by MTT assay; assay type: functional, cell-based; procedure, shortened: as §3
Aspergillus flavus [17] = assay: Antifungal activity against Aspergillus flavus MTCC 1021 after 48 hrs; assay type: functional; conditions: MTCC 1021, 48 h
Bacillus cereus [18] = assay: Antimicrobial activity against Bacillus cereus MTCC 7350 assessed as diameter of inhibition zone at 20 uM after 24 hrs by Kirby -Baur disc diffusion method; assay type: functional; conditions: MTCC 7350, 24 h, read-out: DIZ; procedure, shortened: as §2
Escherichia coli [19] = assay: Antimicrobial activity against Escherichia coli ATCC 35218 assessed as diameter of inhibition zone at 80 uM after 24 hrs by Kirby -Baur disc diffusion method; assay type: functional; conditions: ATCC 35218, 24 h, read-out: DIZ; procedure, shortened: as §2
Escherichia coli [20] = assay: Antimicrobial activity against Escherichia coli ATCC 35218 after 24 hrs by broth micro serial dilution method; assay type: functional; conditions: ATCC 35218, 24 h
Procedure, shortened: (§4)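 This was broth microdilution in autoclaved Mueller-Hinton broth. 150 µL of compound per well was serially diluted […], and 50 µL of test organism was added. Plates were incubated 24 h at 37 °C and optical density was read.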

Staphylococcus aureus [21] = assay: Antimicrobial activity against Staphylococcus aureus ATCC 11632 after 24 hrs by broth micro serial dilution method; assay type: functional; conditions: ATCC 11632, 24 h; procedure, shortened: as §4
Pseudomonas aeruginosa [22] = assay: Antimicrobial activity against Pseudomonas aeruginosa ATCC 15499 after 24 hrs by broth micro serial dilution method; assay type: functional; conditions: ATCC 15499, 24 h; procedure, shortened: as §4
Mus musculus = assay: Antiinflammatory activity in mouse assessed as inhibition of carrageenan-induced increase in paw volume at 200 mg/kg administered 1 hr prior to carrageenan challenge measured after 3 hrs relative to control; assay type: functional
Procedure, shortened: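 Mice were fasted 2 h and placed in groups of five. Controls received saline i.p. Phenylbutazone was given at 100 mg/kg i.p., curcumin at 200 mg/kg i.p., and derivatives at 200 mg/kg. After 1 h, 0.1 mL of 1% carrageenan in saline was injected subplantar into the right hind paw. Paw volume was followed by plethysmometer for 3 h, and % inhibition was calculated as (Vc − Vt)/Vc × 100.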

Bacillus cereus [23] = assay: Antimicrobial activity against Bacillus cereus MTCC 7350 assessed as diameter of inhibition zone at 40 uM after 24 hrs by Kirby -Baur disc diffusion method; assay type: functional; conditions: MTCC 7350, 24 h, read-out: DIZ; procedure, shortened: as §2
QG-56 = assay: Cytotoxicity against human QG56 cells after 24 hrs by MTT assay; assay type: functional, cell-based; procedure, shortened: as §3
Aspergillus flavus [24] = assay: Antifungal activity against Aspergillus flavus MTCC 1021 assessed as zone of inhibition at 80 uM after 48 hrs by disc diffusion method; assay type: functional; conditions: MTCC 1021, 48 h, read-out: IZ; procedure, shortened: as §1
Aspergillus niger [25] = assay: Antifungal activity against Aspergillus niger MTCC 1108 assessed as zone of inhibition at 20 uM after 48 hrs by disc diffusion method; assay type: functional; conditions: MTCC 1108, 48 h, read-out: IZ; procedure, shortened: as §1
Curvularia lunata [26] = assay: Antifungal activity against Curvularia lunata MTCC 581 assessed as zone of inhibition at 80 uM after 48 hrs by disc diffusion method; assay type: functional; conditions: MTCC 581, 48 h, read-out: IZ; procedure, shortened: as §1
Salmonella typhi [27] = assay: Antimicrobial activity against Salmonella typhi ATCC 23564 assessed as diameter of inhibition zone at 20 uM after 24 hrs by Kirby -Baur disc diffusion method; assay type: functional, Salmonella enterica subsp. enterica serovar Typhi; conditions: Salmonella enterica, ATCC 23564, 24 h; read-out: DIZ
Pseudomonas aeruginosa [28] = assay: Antimicrobial activity against Pseudomonas aeruginosa ATCC 15499 assessed as diameter of inhibition zone at 40 uM after 24 hrs by Kirby -Baur disc diffusion method; assay type: functional; conditions: ATCC 15499, 24 h, read-out: DIZ; procedure, shortened: as §2
HCT-116 = assay: Cytotoxicity against human HCT116 cells after 24 hrs by MTT assay; assay type: functional, cell-based; procedure, shortened: as §3
Escherichia coli [29] = assay: Antimicrobial activity against Escherichia coli ATCC 35218 assessed as diameter of inhibition zone at 40 uM after 24 hrs by Kirby -Baur disc diffusion method; assay type: functional; conditions: ATCC 35218, 24 h, read-out: DIZ; procedure, shortened: as §2
Staphylococcus aureus [30] = assay: Antimicrobial activity against Staphylococcus aureus ATCC 11632 assessed as diameter of inhibition zone at 40 uM after 24 hrs by Kirby -Baur disc diffusion method; assay type: functional; conditions: ATCC 11632, 24 h, read-out: DIZ; procedure, shortened: as §2
Salmonella typhi [31] = assay: Antimicrobial activity against Salmonella typhi ATCC 23564 after 24 hrs by broth micro serial dilution method; assay type: functional, Salmonella enterica subsp. enterica serovar Typhi; conditions: Salmonella enterica, ATCC 23564, 24 h
Trichoderma viride [32] = assay: Antifungal activity against Trichoderma viride MTCC 1107 after 48 hrs; assay type: functional; conditions: MTCC 1107, 48 h
Bacillus cereus [33] = assay: Antimicrobial activity against Bacillus cereus MTCC 7350 assessed as diameter of inhibition zone at 80 uM after 24 hrs by Kirby -Baur disc diffusion method; assay type: functional; conditions: MTCC 7350, 24 h, read-out: DIZ; procedure, shortened: as §2
Pseudomonas aeruginosa [34] = assay: Antimicrobial activity against Pseudomonas aeruginosa ATCC 15499 assessed as diameter of inhibition zone at 20 uM after 24 hrs by Kirby -Baur disc diffusion method; assay type: functional; conditions: ATCC 15499, 24 h, read-out: DIZ; procedure, shortened: as §2
Aspergillus niger [35] = assay: Antifungal activity against Aspergillus niger MTCC 1108 assessed as zone of inhibition at 40 uM after 48 hrs by disc diffusion method; assay type: functional; conditions: MTCC 1108, 48 h, read-out: IZ; procedure, shortened: as §1
Bacillus cereus [36] = assay: Antimicrobial activity against Bacillus cereus MTCC 7350 after 24 hrs by broth micro serial dilution method; assay type: functional; conditions: MTCC 7350, 24 h; procedure, shortened: as §4

SMILES: COc1ccc(NS(=O)(=O)c2ccc(/N=C(\C=C\c3ccc(O)c(OC)c3)CC(/C=C/c3ccc(O)c(OC)c3)=N/c3ccc(S(=O)(=O)Nc4ccc(OC)nn4)cc3)cc2)nn1
- zone of inhibition at 40 µM (Trichoderma viride [1]): 16 mm
- zone of inhibition at 20 µM (Staphylococcus aureus [2]): 11 mm
- MIC (Aspergillus niger [3]): 40 µM (≈ 35.7 µg/mL)
- MIC (Curvularia lunata [4]): 20 µM (≈ 17.9 µg/mL)
- IC50 (HeLa): 50 µM
- zone of inhibition at 40 µM (Salmonella typhi [5]): 19 mm
- zone of inhibition at 80 µM (Trichoderma viride [6]): 19 mm
- zone of inhibition at 20 µM (Aspergillus flavus [7]): 9 mm
- zone of inhibition at 20 µM (Curvularia lunata [8]): 12 mm
- zone of inhibition at 20 µM (Trichoderma viride [9]): 12 mm
- zone of inhibition at 80 µM (Pseudomonas aeruginosa [10]): 22 mm
- zone of inhibition at 80 µM (Aspergillus niger [11]): 12 mm
- zone of inhibition at 40 µM (Curvularia lunata [12]): 15 mm
- zone of inhibition at 80 µM (Salmonella typhi [13]): 21 mm
- zone of inhibition at 80 µM (Staphylococcus aureus [14]): 21 mm
- zone of inhibition at 40 µM (Aspergillus flavus [15]): 11 mm
- zone of inhibition at 20 µM (Escherichia coli [16]): 14 mm
- IC50 (HepG2): 50 µM
- MIC (Aspergillus flavus [17]): 80 µM (≈ 71.4 µg/mL)
- zone of inhibition at 20 µM (Bacillus cereus [18]): 13 mm
- zone of inhibition at 80 µM (Escherichia coli [19]): 19 mm
- MIC (Escherichia coli [20]): 40 µM (≈ 35.7 µg/mL)
- MIC (Staphylococcus aureus [21]): 40 µM (≈ 35.7 µg/mL)
- MIC (Pseudomonas aeruginosa [22]): 40 µM (≈ 35.7 µg/mL)
- inhibition in vivo at 200 mg/kg (Mus musculus): 33.8%
- zone of inhibition at 40 µM (Bacillus cereus [23]): 17 mm
- IC50 (QG-56): 50 µM
- zone of inhibition at 80 µM (Aspergillus flavus [24]): 13 mm
- zone of inhibition at 20 µM (Aspergillus niger [25]): 8 mm
- zone of inhibition at 80 µM (Curvularia lunata [26]): 18 mm
- zone of inhibition at 20 µM (Salmonella typhi [27]): 14 mm
- zone of inhibition at 40 µM (Pseudomonas aeruginosa [28]): 19 mm
- IC50 (HCT-116): 25 µM
- zone of inhibition at 40 µM (Escherichia coli [29]): 17 mm
- zone of inhibition at 40 µM (Staphylococcus aureus [30]): 19 mm
- MIC (Salmonella typhi [31]): 40 µM (≈ 35.7 µg/mL)
- MIC (Trichoderma viride [32]): 20 µM (≈ 17.9 µg/mL)
- zone of inhibition at 80 µM (Bacillus cereus [33]): 22 mm
- zone of inhibition at 20 µM (Pseudomonas aeruginosa [34]): 12 mm
- zone of inhibition at 40 µM (Aspergillus niger [35]): 10 mm
- MIC (Bacillus cereus [36]): 40 µM (≈ 35.7 µg/mL)
